RGS4 block = inhibitors of human RGS4 | B-score at 10 µM | actives 0.45% (n = 310,000) | HEK293 M3R/RGS4 inducible, Fluo-4 calcium flux; stronger effect = higher value; triggered by carbachol at its EC20;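 active = B-score, a plate-corrected calcium signal, over three deviations above library mean, with baseline fluorescence within five deviations of library mean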;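 note: RGS4 expression induced by doxycycline in cells with stable M3 receptor; B-score is computed from the integrated fluorescence ratio over baseline after carbachol; higher B-score means a larger calcium signal and so more RGS4 inhibition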
Target sequence (P49798 whole entry, looked up): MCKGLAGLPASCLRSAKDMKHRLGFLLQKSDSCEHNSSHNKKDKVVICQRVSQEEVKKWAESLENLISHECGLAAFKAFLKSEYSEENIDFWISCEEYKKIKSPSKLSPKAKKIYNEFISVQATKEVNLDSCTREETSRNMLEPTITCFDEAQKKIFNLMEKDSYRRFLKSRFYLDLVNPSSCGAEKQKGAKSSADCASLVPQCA
RGS4 act = RGS4 potentiation or activation; actives 0.92% (n = 310,000); B-score at 10 µM; HEK293 M3R/inducible RGS4, carbachol calcium flux Fluo4; stronger effect = lower value;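 active = B-score of the integrated calcium signal more than 4 SD below the library mean, with starting fluorescence not abnormally high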;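 note: negative B-score means reduced calcium response which marks RGS4 activation or potentiation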
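Reagent: ECmax carbachol challenge; Test system: M3R-expressing HEK293 line, RGS4 induced by doxycycline; Schedule: overnight RGS4 induction, 30 min dye load 37 °C, 20 min compound RT; Detection: calcium dye Fluo4 fluorescence; Read-out: Agonist-evoked peak-minus-minimum fluorescence over baseline, integrated ratio, B score.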
MrgX1 antag = antagonists of human MrgX1 receptor; Q96LB2; MRGX1-HEK293 calcium flux, Fluo-4, BAM8-22 antagonism; stronger effect = lower value; AID 588676; actives 1.3% (n = 310,000); B-score at 10 µM;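 active = calcium-response B-score plate-corrected more than 3 library SD below zero, starting fluorescence within 5 deviations, no agonist response on first addition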;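 note: peak minus trough fluorescence over baseline after final BAM8-22 challenge near maximal dose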
Target sequence (Q96LB2 whole entry, looked up): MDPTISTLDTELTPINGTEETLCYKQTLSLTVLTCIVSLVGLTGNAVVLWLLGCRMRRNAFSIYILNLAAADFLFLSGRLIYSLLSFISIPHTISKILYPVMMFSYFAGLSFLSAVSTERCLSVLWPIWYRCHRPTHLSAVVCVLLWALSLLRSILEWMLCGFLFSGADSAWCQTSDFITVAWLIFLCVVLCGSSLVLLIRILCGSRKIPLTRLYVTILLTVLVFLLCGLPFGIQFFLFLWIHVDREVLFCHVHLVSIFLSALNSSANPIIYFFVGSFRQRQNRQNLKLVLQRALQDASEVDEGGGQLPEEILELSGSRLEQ
MrgX1 PAM = human MrgX1 positive allosteric modulation, primary screen; Q96LB2; MrgX1-HEK293, Fluo-4 calcium flux, FDSS; stronger effect = higher value; B-score at 10 µM; actives 0.63% (n = 310,000);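 active = plate-corrected calcium response at least 3 library SD above typical, normal starting fluorescence, not activating the receptor alone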;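 note: compound read alongside a low EC10 to EC30 dose of BAM8-22 agonist; peak minus trough fluorescence over baseline measured at the second addition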
MrgX1 agonist = activates human MrgX1 receptor signaling. AID 588627. actives 0.44% (n = 310,000). MrgX1-HEK293 cells, Fluo-4 calcium fluorescence, agonist mode; stronger effect = higher value. Q96LB2. B-score at 10 µM;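 active = calcium response B-score plate-corrected fluorescence ratio at least 3 library SD, with starting fluorescence B-score inside 5 SD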
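Assay system: stable human MrgX1 HEK293 cell line. Quantity: 15,000 cells per well. Schedule: cells plated overnight, dye loaded 0.5 h 37 °C, 0.5 h room temperature. Detection: Fluo-4 NW calcium-flux fluorescence, kinetic read. Read-out basis: peak-minus-minimum fluorescence over baseline, converted to B scores. Control set: positive and negative control wells on each plate.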
RGS4 act valid = RGS4 activation, validation assay; shares compounds with RGS4 act; HEK293 M3R/RGS4 inducible, carbachol calcium flux Fluo4; inhibition, % at 10 µM; AID 602282; actives 89% (n = 1,100);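 active = inhibition above 3 SD of the buffer control wells, cut at about 41% in these data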;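 note: signal is the integrated peak-minus-minimum Fluo4 fluorescence over baseline ratio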
RGS4 act ctr = counter-screen for RGS4 activators: effect in non-induced cells | inhibition, % at 10 µM | actives 82% (n = 1,100) | shares compounds with RGS4 act | HEK293 M3R non-induced RGS4, Fluo4 calcium flux; after carbachol challenge at its EC90;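 active = inhibition exceeding 3 SD of buffer-only control wells, cut at about 26% in these data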;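 note: percent drop in integrated peak-minus-baseline over baseline Fluo4 ratio after carbachol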
* = called active by the depositor; i = inactive; nt = no result given. A selection: hits, their analogues and other compounds. The true share with any hit is near 3.5%.

SMILES	RGS4 block	RGS4 act	MrgX1 antag	MrgX1 PAM	MrgX1 agonist	RGS4 act valid	RGS4 act ctr
COc1ccc(C(=O)/C=C/c2ccc(OC)cc2OC)c(O)c1	i	i	i	i	i	nt	nt
Cc1cccnc1CN1CCN(Cc2nc(C(c3ccccc3)c3ccccc3)no2)CC1	i	-8.7*	i	i	i	93*	82*
c1ccc2c(c1)CCc1ccccc1C2=C1CCNCC1	i	-12*	i	i	i	94*	94*
COc1ccc(OCc2nnc(SCC(=O)Nc3ccccc3F)o2)cc1	i	i	i	i	i	nt	nt
OC(C#CCCN1CCCCC1)(c1ccccc1)C1CCCCC1 (stereo not given)	i	-9*	i	i	i	92*	96*
Cc1ccc(NC(=O)CNCc2ccccc2Cl)cc1S(=O)(=O)N(C)C	i	i	i	i	i	nt	nt
CN(C)c1ccc(/C=C2/NC(=O)NC2=O)cc1	i	i	i	i	i	nt	nt
O=S(=O)(Nc1cccc2ccccc12)c1cccs1	i	i	i	i	i	nt	nt
Cc1ccc(Cl)cc1NC1=NC(=S)N(C(C)C)C12CCCCC2	i	-8.3*	i	i	i	80*	41*
COc1ccc(-c2nc(-c3ccccc3)c(-c3cccs3)[nH]2)cc1OC	i	i	i	i	i	nt	nt
CC1CC(OC(=O)C(O)c2ccccc2)CC(C)(C)N1C (stereo not given)	i	-10*	i	i	i	77*	38*
CCOC(=O)CCCC(=O)N1CCOCCOCCOCC1	i	i	i	i	i	nt	nt
Cc1cc(C)c(S(=O)(=O)n2ccc3ccccc32)c(C)c1	i	-9.5*	i	i	i	76*	29*
Cc1ccc(C)c(NC(=O)C(NCC(C)(C)N2CCOCC2)c2ccccc2)c1 (stereo not given)	i	-10*	i	i	i	92*	95*
Cc1cc(NCc2ccccn2)n2ncc(-c3ccccc3)c2n1	i	-7.8*	i	i	i	90*	43*
CCN1C(=O)C(O)(CC(=O)/C=C/C=C/c2ccccc2)c2ccccc21 (stereo not given)	i	i	i	i	i	nt	nt
COc1ccc(CN2CCCC(C(=O)c3ccc4c(c3)OCO4)C2)c(F)c1 (stereo not given)	i	-8.3*	i	i	i	91*	81*
CN1CCC(C2(O)c3ccccc3CCc3ccccc32)CC1	i	-10*	i	i	i	62*	84*
c1ccc(COc2ccc(CN3CCN(c4ccccn4)CC3)cc2)cc1	i	-8.3*	i	i	i	90*	58*
COc1ccc(-c2cc(C(=O)N(C)Cc3cccc(OC)c3OC)c3ccccc3n2)cc1OC	i	i	i	i	i	nt	nt
COc1ccc(NS(=O)(=O)c2c(C)cc(C)cc2C)cc1	i	i	i	i	i	nt	nt
Cc1cc(C)c2nc3nc(C)c(C)cc3c(N)c2c1	i	-9.3*	nt	nt	nt	90*	65*
O=C1CC(c2ccco2)Cc2nc(N3CCN(Cc4ccc5c(c4)OCO5)CC3)ncc21 (stereo not given)	i	-8.9*	i	i	i	88*	65*
O=C(Nc1ccc2[nH]ccc2c1)c1ccc(F)cc1	i	i	i	i	i	nt	nt
CCC(C)[C@H](NC(=O)NC1CCCc2ccccc21)C(=O)OC (stereo not given in full)	i	-8.3*	i	i	i	0	0
SMILES	RGS4 block	RGS4 act	MrgX1 antag	MrgX1 PAM	MrgX1 agonist	RGS4 act valid	RGS4 act ctr
CCOC(=O)c1oc2ccc(CNC3CCCCC3)c(Cl)c2c1C	i	-7.8*	i	i	i	94*	92*
Cc1nc(SCC(=O)N2CCN(c3ccccc3)CC2)c2oc3ccccc3c2n1	i	-9.3*	i	i	i	80*	0
COc1ccccc1N1CCN(C(=O)CSc2nc3ccccc3nc2N2CCC(C)CC2)CC1	i	-7.7*	i	i	i	44*	0
O=C(CNC1CCCC1)Nc1ccc(N2CCCCCC2)cc1	i	-8*	i	i	i	84*	36*
CC(OC(=O)CSc1ccc(F)cc1)C(=O)NC1(C#N)CCCCC1 (stereo not given)	i	i	i	i	i	nt	nt
CC(C)(C)OC(=O)NC1CC2CCCC(C1)N2Cc1ccccc1 (stereo not given)	i	-9.7*	nt	nt	nt	92*	89*
O=C(Cc1cnc2ncnn2c1)N1CCc2c([nH]c3ccccc23)C1c1ccccc1F (stereo not given)	i	i	i	i	i	nt	nt
Cc1ccc(N2CCN(S(=O)(=O)c3ccc4c(c3)n(C)c(=O)c(=O)n4C)CC2C)cc1 (stereo not given)	i	i	i	i	i	nt	nt
Cc1ccc(C)c(Oc2cc(NN3CCCCC3)c([N+](=O)[O-])cc2[N+](=O)[O-])c1	i	i	i	i	i	nt	nt
CCn1c(C)c(C)c2cc(C(=O)Nc3cccc(Cl)c3)ccc21	i	-7.7*	i	i	i	61*	0
COC(=O)[C@]1(Cc2ccccc2)N[C@H](c2ccc(-c3ccc(F)cc3)cc2)[C@@H]2C(=O)N(C)C(=O)[C@@H]21	i	i	i	i	i	nt	nt
COc1ccccc1OCC(O)Cn1c(=N)n(Cc2ccccc2)c2ccccc21 (stereo not given)	i	i	i	i	i	nt	nt
COC(C(=O)Nc1ccnn1C1CCN(C(=O)c2ccc(C=O)cc2)CC1)c1ccccc1 (stereo not given)	i	i	i	i	i	nt	nt
CNC(=O)CSc1nnc(C2CC2)n1-c1ccccc1	i	i	i	i	i	nt	nt
CC1=C(C)CS(=O)N(S(=O)(=O)c2ccc(Cl)cc2)C1 (stereo not given)	i	i	i	i	52*	nt	nt
COC(=O)c1[nH]c2ccc(Br)cc2c1NC(=O)CN1CCCc2ccccc21	i	i	i	i	i	nt	nt
COc1ccc2c(C)c(CCC(=O)NCCCN3CCCC3=O)c(=O)oc2c1C	i	-8.9*	i	i	i	0	0
Cc1c(CCOC(=O)C23CC4CC(CC(C4)C2)C3)sc[n+]1Cc1ccccc1	i	-12*	i	i	i	92*	61*
CCN(Cc1ccccc1)C(=O)c1cccc(S(=O)(=O)N2CCN(Cc3ccccc3)CC2)c1	i	i	i	i	i	nt	nt
COc1ccc(-c2csc3ncnc(N4CCN(c5ccccc5)CC4)c23)cc1	i	-8.3*	i	i	i	88*	84*

Assay outcomes deposited in PubChem BioAssay by Johns Hopkins Ion Channel Center.
